According to PMC4134686 (Journal of the American Chemical Society, 2013):

Experiments:
Experiment in all cases: isothermal titration calorimetry
Type in all cases: binding
EcSecA = EcSecA (Escherichia coli, UniProt P10408)
Summary of the method: (§1)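 Full-length native-sequence SecA purified by ion-exchange, hydrophobic and gel-filtration chromatography, then dialysed >18 h against TKM (50 mM Tris-HCl pH 8.0, 50 mM KCl, 5 mM MgCl₂) with 3 buffer changes. Mg-ADP dissolved in final dialysate and titrated at 25 °C into 20 μM WT BsSecA, 30 μM E208Q BsSecA or 10 μM WT EcSecA.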

BsSecA [1] = biological target: BsSecA (Bacillus subtilis, UniProt P28366)
Summary of the method: as §1

BsSecA [2] = biological target: BsSecA (Bacillus subtilis, UniProt P28366, E208Q)
Summary of the method: as §1

## Nc1ncnc2c1ncn2[C@@H]1O[C@H](COP(=O)(O)OP(=O)(O)O)[C@@H](O)[C@H]1O [Mg-ADP]
EcSecA
  Kd: 62 ± 4 nM
BsSecA [1]
  Kd: 180 ± 10 nM
BsSecA [2]
  Kd: 7700 ± 300 nM
